Screening data (PubChem BioAssay)
This is a sample that favours compounds with a hit; in the whole collection about 2.9% have one here.
E-sel inducer: induces E-selectin expression in human endothelial cells; P16581; HUVEC E-selectin immunofluorescence imaging; normalized: neutral wells 0, TNF-alpha wells 100; activation, % at 7.58 µM; 260,000 compounds, 0.37% hits;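 active = mean E-selectin-positive cell signal at least 10% of the positive control, reached in at least 60% of replicates, without over 20% cell loss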
Target sequence (P16581 whole entry, looked up): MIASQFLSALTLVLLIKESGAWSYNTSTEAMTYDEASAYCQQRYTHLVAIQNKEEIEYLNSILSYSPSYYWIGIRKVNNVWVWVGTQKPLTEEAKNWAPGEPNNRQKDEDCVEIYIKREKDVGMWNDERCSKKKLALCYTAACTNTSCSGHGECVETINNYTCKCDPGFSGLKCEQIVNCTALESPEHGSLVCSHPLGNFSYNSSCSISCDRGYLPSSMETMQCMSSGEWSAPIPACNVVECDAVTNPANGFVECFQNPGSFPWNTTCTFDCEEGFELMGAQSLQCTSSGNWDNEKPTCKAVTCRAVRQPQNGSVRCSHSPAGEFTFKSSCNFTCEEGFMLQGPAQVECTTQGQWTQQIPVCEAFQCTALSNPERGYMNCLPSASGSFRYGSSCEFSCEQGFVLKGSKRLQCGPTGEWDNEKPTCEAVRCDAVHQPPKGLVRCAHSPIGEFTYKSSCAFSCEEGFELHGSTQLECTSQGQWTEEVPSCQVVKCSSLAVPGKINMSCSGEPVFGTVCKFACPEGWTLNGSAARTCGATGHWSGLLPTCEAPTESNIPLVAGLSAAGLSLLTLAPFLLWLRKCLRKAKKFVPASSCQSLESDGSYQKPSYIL
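Test system – human umbilical vein endothelial cells (HUVEC), E-selectin induction · Input – 3,000 HUVEC seeded per well · Buffer or medium – EGM-2, gelatin · Compound dosing – single-point compound dose · Detection – immunofluorescence imaging · Measure – percent E-selectin-positive cells · Controls – TNF-alpha high, DMSO low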
SIRT5 inh: inhibitors of human sirtuin-5 desuccinylase. Q9NXA8. Purified SirT5, succinyl-peptide AMC, trypsin-coupled fluorescence. inhibition, % at 15 µM. 330,000 compounds, 1.1% hits; in the data active = inhibition above about 15%
DENV2 CPE: protects cells from dengue virus 2 cytopathic effect. DENV2-infected cells, cytopathic effect rescue, plate reader. CPE inhibition, % at 9.99 µM. 350,000 compounds, 1.7% hits. AID 651640; in the data active = CPE inhibition above about 20%, passing the limit was not always enough; tested in BHK-21 cells;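 note: 0% = median of neutral control wells and 100% = median of positive control wells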
Starred values were filed as active, the others as inactive; . = not tested or not shown.

SMILES | E-sel inducer | SIRT5 inh | DENV2 CPE
CCCNC(=O)N1CC2(C1)[C@H](c1ccccc1)[C@H](CO)N2C(=O)CC1CC1 | 0 | -5 | 23*
Cc1cc([N+](=O)[O-])nn1CC(=O)NCCCN1CCOCC1 | 27* | 0 | 6
O=C(c1ccc(F)cc1F)N1CCN(S(=O)(=O)c2ccc3c(c2)OCCO3)CC1 | . | 0 | 1
O=[N+]([O-])c1ccc(/C=N/N2CCN(Cc3ccccc3)CC2)cc1 | 0 | 1 | -1
C/C(Cc1ccccc1)=N\NC(=O)c1ccc(F)cc1 | . | 0 | .
CC(C)(C)c1ccc(S(=O)(=O)NC(=O)C2(C)CCN2C(=O)Cc2cccc3ccccc23)cc1 (configuration not stated) | 1 | 2 | 11
CC(C)NC(=O)Nc1ccc2c(c1)CC(=O)N([C@@H](C)CO)C[C@H](C)[C@H](CN(C)Cc1ccc(C(=O)O)cc1)O2 | 42* | 13 | 17
CC(C)(C)NC(=O)CC1C[C@H](C(=O)N2CCOCC2)[C@@]2(CCC3CCCC3)c3[nH]c4ccccc4c3CCN2C1=O (some centres not stated) | . | 4 | -1
C[C@H]1CN([C@@H](C)CO)C(=O)c2cccc(NC(=O)Nc3ccc(F)cc3)c2O[C@H]1CN(C)Cc1ccc2c(c1)OCO2 | 0 | -3 | 1
C#CCOCCOCCOCCNc1nc(N2CCN(C(=O)[C@H]([C@@H](C)CC)n3cc([C@@H](N)Cc4ccc(O)cc4)nn3)CC2)nc(N2CCN(C(=O)[C@H](Cc3ccc(O)cc3)n3cc([C@@H](N)CC(C)C)nn3)CC2)n1 | 0 | . | -12
CCCCn1nc(NC(=O)CC(C)C)c2cc3cc(OC)ccc3nc21 | 56* | -5 | -1
C=CCC(=O)N1CCC(n2nccc2NC(=O)c2ccc3c(c2)OCO3)CC1 | 0 | 0 | -1
Cc1cc(C(=O)NCC2CCCCC2)ccc1[N+](=O)[O-] | . | 22* | -2
COc1ccc(-c2ccc([C@H]3[C@@H](CO)N4CCCCN(CC5CCOCC5)C[C@H]34)cc2)cc1 | 0 | 4 | 33*
CC(=O)OCc1ccc(C2=CC(=O)CC(C)(C)C2=O)cc1 | 0 | . | 1
COc1ccccc1NC(=O)N[C@H]1CC[C@@H](CCNC(=O)c2ccc3c(c2)OCO3)O[C@@H]1CO | 0 | 2 | -13
COc1ccc(NC(=O)CC2C(=O)N(Cc3ccco3)C(=S)N2C(C)C)cc1 (configuration not stated) | 1 | -1 | .
C[C@@H](O)C#Cc1ccc([C@@H]2[C@@H](CO)N3CCCCN(CC4CCOCC4)C[C@H]23)cc1 | 1 | . | .
C[C@@H]1CN([C@H](C)CO)C(=O)c2cc(NS(=O)(=O)c3ccc(F)cc3)ccc2O[C@@H]1CN(C)Cc1ccc(-c2ccccc2)cc1 | 0 | 16* | -8
CCOC(=O)CSc1[nH]c2cc(OC)ccc2c1[N+](=O)[O-] | -1 | 3 | 24*
CN(C)c1ccc(CC(=O)N2CCCC(c3cc(C(=O)Nc4ccc(F)c(Cl)c4)no3)C2)cc1 (configuration not stated) | 0 | 0 | 33*
Cc1[nH][nH]c(=O)c1C(c1ccccc1[N+](=O)[O-])C(C#N)C#N (configuration not stated) | . | 1 | 0
CCc1cccc(CC)c1NC(=O)COC(=O)Cc1ccsc1 | -2 | -1 | 0
C=CCN1C(=O)c2ccccc2NC1c1ccc(Br)s1 (configuration not stated) | . | 0 | -2
CCOC(=O)c1c(C)c(C(=O)N2CCN(c3ccccc3)CC2)c(C)n1C | . | 1 | 1
SMILES | E-sel inducer | SIRT5 inh | DENV2 CPE
Cc1cc(OCC(=O)NC(Cc2ccc(Cl)cc2)C(=O)O)c2c(C)cc(=O)oc2c1 (configuration not stated) | . | . | -2
COc1ccccc1CN1[C@@H](CC(C)=O)c2cc(C(F)(F)F)ccc2S1(=O)=O | 0 | . | 71*
CN1CCCCC(NC(=O)CCCl)C1=O (configuration not stated) | 2 | . | 2
CC1=NN(C(N)=S)C(=O)C1N=Nc1cccc(C(=O)O)c1 (configuration not stated) | . | 24* | 20
COc1ccccc1NC(=O)N(C)C[C@H]1Oc2ncc(C#CCN(C)C)cc2C(=O)N([C@@H](C)CO)C[C@H]1C | 0 | 9 | 4
COc1ccc(COC(=O)c2ccc(C)c(S(=O)(=O)N3CCOCC3)c2)cc1F | -1 | -2 | 13
COc1cccc(NC(=S)NC(=O)/C=C/c2ccco2)c1 | 0 | 1 | -11
C/C=C/c1ccc([C@H]2[C@@H](CO)N(CC3CCCC3)[C@H]2CNS(C)(=O)=O)cc1 | 0 | . | -11
COc1ccc(NC(=O)Nc2ccc3c(c2)CC(=O)N([C@@H](C)CO)C[C@@H](C)[C@@H](CN(C)S(=O)(=O)c2ccc(F)cc2)O3)cc1 | 0 | -6 | 29*
O=C(NC1CCS(=O)(=O)C1)c1cccc(Br)c1 (configuration not stated) | . | 17* | 7
N#CC1(NC(=O)CN2C(=O)c3ccccc3C2=O)CCCCC1 | 50* | 0 | 9
